Test results as given in ChEMBL document CHEMBL5512639, “Insights from structure-activity relationships and the binding mode of peptidic α-ketoamide inhibitors of the malaria drug target subtilisin-like SUB1” (Eur J Med Chem, 2024).
The source made the active and inactive calls. The rule behind the calls is not given here. Numbered stars: 1 amine (or outer) side, 2 acyl side, 3 side chain; on linkers, the order of the positions; unused ones are H or OH. Square brackets hold non-standard residues; d marks the D form. Peptide text beside a SMILES is read from it. * marks the point of attachment. X3 = NC(=O)CC[C@H](N[*:1])C(=O)C(=O)[*:2]; Gly(cPent) = N[C@H](C(=O)O)C1CCCC1; X1 = C[C@H](N[*:1])C(=O)C(=O)[*:2]; Pentanoyl(4-Me) = CC(C)CCC(=O)*; OAll = C=CCO*

What was measured:
[1] = test system: Subtilisin-like protease 1 (Plasmodium vivax); experiment: Binding affinity to Plasmodium vivax SUB1 catalytic domain assessed as thermal stabilization by measuring change in melting temperature by differential scanning fluorimetry
Sus scrofa [2] = organism: Sus scrofa; experiment: Inhibition of porcine Pancreas trypsin using Nalpha-benzoyl-L-arginine-p-nitroanilide hydrochloride preincubated with compound for 15 mins followed by substrate addition and measured after 1 hr; conditions: time 75.0 min
Outline: (§1)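 Enzyme in 100 mM Tris-HCl pH 8.0, 20 mM CaCl2: trypsin 5 μg/mL, chymotrypsin 0.5 μg/mL or elastase 5 μg/mL. Mixed with compound (2 μL of 10 mM stock into 98 μL) and preincubated 15 min. p-Nitroanilide substrate then added to 1 mM final. Absorbance at 405 nm followed for 1 h; DMSO and 2 mM PMSF as controls; triplicate.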

[3] = Inhibition of full length recombinant Plasmodium vivax SUB1 expressed in Drosophila S2 cells using Dabsyl-KLVGADDV-SLA-EDANS as substrate measured every 2 mins for 1 hr by FRET assay
[4] = test system: Subtilisin-like protease 1 (Plasmodium vivax); experiment: Binding affinity to Plasmodium vivax SUB1 using Dabsyl-KLVGADDV-SLA-EDANS as substrate using catalytic domain assessed as bound half life by jump dilution assay
[5] = Selectivity ratio, ratio of IC50 for porcine Pancreas elastase to IC50 for Plasmodium falciparum SUB1
Plasmodium falciparum [6] = experiment: Antiparasitic activity against Plasmodium falciparum infected in human Erythrocyte assessed as inhibition of merozoite egress from human Erythrocyte at 100 uM measured for 8 hrs by flow cytometry analysis relative to control; format: functional
Outline: (§2)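 P. falciparum cultured in human RBCs, RPMI 1640 with 25 mM HEPES, 2.5% Albumax II, 100 μM hypoxanthine, 37 °C, 5% O2/5% CO2. Sorbitol-synchronized, plasmion-enriched late schizonts at 2% hematocrit, 1% parasitemia exposed to compound for 8 h. Fixed in glutaraldehyde, permeabilized, RNase-treated, stained with YOYO-1. Ring parasitemia by flow cytometry (100,000 events) vs DMSO. Triplicate; IC50 from 16 concentrations, 180 to 0.8 μM.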

[7] = Inhibition of elastase (unknown origin); design: species or system Homo sapiens
[8] = Metabolic stability in human serum measured after 24 hrs by LC-MS analysis; format: ADME, cell-free; conditions: read-out: Stability
Outline: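 Pooled human serum prewarmed 20 min at 37 °C; peptide added to 0.6 mM final. Aliquots taken over 0-24 h and proteins precipitated with MeCN/H2O/formic acid. Supernatant lyophilized and analysed by LC-SWATH-MS. Intact peak area expressed as % of the 0 h value. Two independent experiments in duplicate, mean ± SEM.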

Bos taurus = organism: Bos taurus; experiment: Inhibition of bovine Pancreas chymotrypsin using Nalpha-succinyl-Ala-Ala-Pro-phe-p-nitroanilide preincubated with compound for 15 mins followed by substrate addition and measured after 1 hr; conditions: time 75.0 min
Outline: as §1

[9] = Inhibition of porcine Pancreas elastase using Nalpha-succinyl-Ala-Ala-Ala-p-nitroanilide preincubated with compound for 15 mins followed by substrate addition and measured after 1 hr; design: species or system Sus scrofa
Outline: as §1

[10] = Selectivity ratio, ratio of IC50 for porcine Pancreas elastase to IC50 for Plasmodium vivax SUB1
[11] = Selectivity ratio of IC50 for inhibition of full length recombinant Plasmodium vivax SUB1 expressed in Drosophila S2 cells using Dabsyl-KLVGADDV-SLA-EDANS as substrate to IC50 for inhibition of full length recombinant Plasmodium falciparum SUB1 using Dabsyl-KLVSADNIDIS-EDANS as substrate
[12] = target: T1, Subtilisin-like protease 1 (Plasmodium falciparum, UniProt O61142); experiment: Inhibition of full length recombinant Plasmodium falciparum SUB1 using Dabsyl-KLVSADNIDIS-EDANS as substrate measured every 2 mins for 1 hr by FRET assay
T1 sequence (O61142 whole entry): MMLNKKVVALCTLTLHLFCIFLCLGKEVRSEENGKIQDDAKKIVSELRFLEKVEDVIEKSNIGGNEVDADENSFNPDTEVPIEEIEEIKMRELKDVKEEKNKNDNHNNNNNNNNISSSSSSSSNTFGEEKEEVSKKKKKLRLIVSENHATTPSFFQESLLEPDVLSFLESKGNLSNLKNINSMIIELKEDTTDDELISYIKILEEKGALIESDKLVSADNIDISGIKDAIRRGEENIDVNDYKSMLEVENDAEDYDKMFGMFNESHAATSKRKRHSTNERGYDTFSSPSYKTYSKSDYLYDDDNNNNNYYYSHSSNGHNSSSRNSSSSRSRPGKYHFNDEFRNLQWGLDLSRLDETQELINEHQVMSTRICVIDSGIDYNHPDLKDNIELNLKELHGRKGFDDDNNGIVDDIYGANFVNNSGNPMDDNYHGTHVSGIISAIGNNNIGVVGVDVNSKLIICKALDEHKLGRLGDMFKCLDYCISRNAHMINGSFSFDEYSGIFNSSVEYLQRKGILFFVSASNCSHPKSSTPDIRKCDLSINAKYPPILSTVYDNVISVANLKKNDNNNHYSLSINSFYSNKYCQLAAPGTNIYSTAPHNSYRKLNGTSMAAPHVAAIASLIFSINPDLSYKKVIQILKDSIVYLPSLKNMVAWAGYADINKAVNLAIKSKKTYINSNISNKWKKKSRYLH

Sus scrofa [13] = organism: Sus scrofa; experiment: Inhibition of porcine Pancreas elastase using Nalpha-succinyl-Ala-Ala-Ala-p-nitroanilide preincubated with compound for 15 mins followed by substrate addition and measured after 1 hr relative to control; conditions: time 75.0 min
Outline: as §1

[14] = test system: Subtilisin-like protease 1 (Plasmodium vivax); experiment: Binding affinity to Plasmodium vivax SUB1 using Dabsyl-KLVGADDV-SLA-EDANS as substrate using catalytic domain assessed as dissociation constant (Koff) by jump dilution assay
[15] = (§3) Selectivity index, ratio of INH for antiparasitic activity against Plasmodium falciparum infected in human Erythrocyte assessed as inhibition of merozoite egress from human Erythrocyte at 100 uM to INH for antiparasitic activity against synchronous parasite Plasmodium falciparum infected in human Erythrocyte at 100 uM; format: functional
Outline: (§4)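 SI = 1 − (% trophogony inhibition / % T0-T8 egress inhibition), each at the same concentration. Trophogony arm: 0-3 h rings, 28 h exposure, washout, 38 h regrowth. Egress arm: late schizonts, 8 h exposure. Both read as parasitemia by flow cytometry vs DMSO.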

Plasmodium falciparum [16] = experiment: Antiparasitic activity against Plasmodium falciparum infected in human Erythrocyte assessed as inhibition of merozoite egress from human Erythrocyte at 25 uM measured for 8 hrs by flow cytometry analysis relative to control; format: functional
Outline: as §2

Plasmodium falciparum [17] = experiment: Antiparasitic activity against synchronous parasite Plasmodium falciparum infected in human Erythrocyte at 25 uM incubated for 28 hrs followed by compound washout and measured after 38 hrs; format: functional
Outline: (§5)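 Trophogony off-target check: synchronous 0-3 h post-invasion rings (2% hematocrit, 1% parasitemia) exposed to compound or matched DMSO (1% or 0.25% final) for 28 h. Cells then washed and recultured without compound for 38 h. Parasitemia read by YOYO-1 flow cytometry; growth inhibition expressed relative to DMSO.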

Plasmodium falciparum [18] = experiment: Antiparasitic activity against Plasmodium falciparum infected in human Erythrocyte assessed as inhibition of merozoite egress from human Erythrocyte measured for 8 hrs by flow cytometry analysis; format: functional, organism-based
Outline: as §2

[19] = as §3, with “25” for “100”; format: functional
Outline: as §4

Plasmodium falciparum [20] = experiment: Antiparasitic activity against synchronous parasite Plasmodium falciparum infected in human Erythrocyte at 100 uM incubated for 28 hrs followed by compound washout and measured after 38 hrs; format: functional
Outline: as §5

[21] = target: T1, Subtilisin-like protease 1; experiment: Inhibition of Plasmodium falciparum SUB1 assessed as inhibition constant

| Structure (SMILES) | ΔTm [1] [°C] | IC50 [3] [nM] | T1/2 [4] [min] | inhibition at 100 µM (Plasmodium falciparum [6]) [%] | remaining at 24 h [8] [%] | Ratio IC50 [11] | IC50 [12] [nM] | K [14] [min⁻¹] | further results |
| --- | --- | --- | --- | --- | --- | --- | --- | --- | --- |
| C=CCOC(=O)CC[C@H](NC(=O)[C@H](CC(=O)O)NC(=O)C(=O)[C@H](C)NC(=O)[C@H](C)NC(=O)[C@@H](NC(=O)[C@@H](NC(C)=O)C1CCCC1)[C@@H](C)O)C(N)=O | 14.3 | 50 | 30 | 37 | ~95 | 9 | 570 | 0.023 | inhibition (Sus scrofa [2]): inactive; Ratio IC50 [5]: 63; IC50 [7]: 820 nM; inhibition (Bos taurus): inactive; IC50 [9]: 36000 nM; Ratio IC50 [10]: 720; inhibition (Sus scrofa [13]): Active |
| C=CCOC(=O)CC[C@H](NC(=O)[C@H](CC(=O)O)NC(=O)C(=O)[C@H](C)NC(=O)[C@H](C)NC(=O)[C@@H](NC(=O)[C@@H](NC(C)=O)[C@@H](C)CC)[C@@H](C)O)C(N)=O (Ac-ITA[X1]DE(OAll)-NH2) | – | 180 | 10 | 13 | ~95 | 9 | 1950 | 0.074 | – |
| CC(=O)N[C@H](C(=O)N[C@H](C(=O)N[C@@H](C)C(=O)N[C@@H](C)C(=O)C(=O)N[C@@H](CC(=O)O)C(=O)N[C@H](C(N)=O)C1CCCC1)[C@@H](C)O)C1CCCC1 (Ac-[Gly(cPent)]TA[X1]D[Gly(cPent)]-NH2) | 12.7 | 12 | – | 100 | – | – | 10 | – | Selectivity Index [15]: 0.94; inhibition at 25 µM (Plasmodium falciparum [16]): 60%; Activity (Plasmodium falciparum [17]): 0%; IC50 (Plasmodium falciparum [18]): 22600 nM; Selectivity Index [19]: 1; Activity (Plasmodium falciparum [20]): 6% |
| CC[C@H](C)[C@H](NC(=O)[C@H](CCCCN)NC(=O)CCC(C)C)C(=O)N[C@H](C(=O)N[C@@H](C)C(=O)N[C@@H](CCC(N)=O)C(=O)C(=O)N[C@@H](CC(=O)O)C(=O)N[C@@H](CC(=O)O)C(=O)N[C@@H](CCC(N)=O)C(=O)N[C@@H](CCC(N)=O)C(N)=O)[C@@H](C)O ({Pentanoyl(4-Me)}-KITA[X3]DDQQ-NH2) | – | – | – | – | – | – | – | – | Ki [21]: 10000 nM |
